Test results: PMC8569251 (European journal of pharmaceutical sciences : official …, 2020)
In brackets after ≈: the same amount, converted by molar mass.

Assays:
C. albicans yeast = test: Antimicrobial activity; type: cell-based, C. albicans SC5314
[1] = tested on: C. albicans hyphae (biofilm); test: Inhibition of Candida biofilm; type: cell-based, C. albicans SC5314
E. coli = test: Antimicrobial activity; type: cell-based; conditions: 24 h incubation; MIC100
Procedure, shortened: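 E. coli from LB medium, inoculated into LB broth at 10⁵ CFU/mL in 96-well plates with test compound at 1–400 µg/mL. Concentrations re-tested in 1 µg/mL (low MIC) or 5 µg/mL (high MIC) steps. MIC is the lowest concentration giving 100% growth inhibition. Triplicate. Colistin positive control; compound-free culture negative control.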

[2] = tested on: methicillin-resistant Staphylococcus aureus (MRSA) LAC300; test: Antimicrobial activity; type: cell-based; conditions: 24 h, read-out: MIC, Bacteria S. aureus
[3] = experimental activities, −log MIC50, QSAR training set

`CC(=O)N1CCN(c2ccc(OCC3COC(Cn4ccnc4)(c4ccc(Cl)cc4Cl)O3)cc2)CC1` (stereo not shown) [Ketoconazole, reference compound] was tested, and the MIC (C. albicans yeast; 24 h, read-out: MIC, C. albicans Yeast) was 3 µg/mL (≈ 5.65 µM).
For `COc1cc(C=C2SC(=S)NC2=O)ccc1OCc1cccc(C(F)(F)F)c1` [SR7], the hyphae inhibition ([1]; 10 μg/mL) was 90%, the “MIC, C. albicans Hyphae” value ([1]; 24 h incubation, 100% inhibition of biofilm (hyphal) formation (MIC100)) was 10 ± 3 µg/mL (≈ 23.5 µM) and the “pMIC50 Hyphae” value [1, 3] was 4.764 M/L. The “MIC, Bacteria E. coli” value (E. coli) was 100 ± 5 µg/mL (≈ 235 µM), the “MIC, C. albicans Yeast” value (C. albicans yeast; 24 h incubation, lowest concentration inhibiting 100% of growth (MIC100)) was 125 ± 10 µg/mL (≈ 294 µM) and the “pMIC50 Yeast” value (C. albicans yeast; [3]) was 3.579 M/L.
Work on `CN[C@H](CC(C)C)C(=O)N[C@H]1C(=O)N[C@@H](CC(N)=O)C(=O)N[C@H]2C(=O)N[C@H]3C(=O)N[C@H](C(=O)N[C@H](C(=O)O)c4cc(O)cc(O)c4-c4cc3ccc4O)[C@H](O)c3ccc(c(Cl)c3)Oc3cc2cc(c3O[C@@H]2O[C@H](CO)[C@@H](O)[C@H](O)[C@H]2O[C@H]2C[C@](C)(N)[C@H](O)[C@H](C)O2)Oc2ccc(cc2Cl)[C@H]1O` [Vancomycin] yielded an MIC [2] of 3 µg/mL (≈ 2.07 µM).
With Colistin [reference compound] the “MIC, Bacteria E. coli” value (E. coli) was 5 µg/mL.
In the case of Triton X-100, the “erythrocyte hemolysis (positive control)” value (human erythrocytes) is reported as 100%.
